# NR3A LBD binder: binders of NR3A ligand-binding domain, primary screen, biophysical, differential scanning fluorimetry, uHTS | NR3A LBD differential scanning fluorimetry, Tm shift; 0% = protein alone, 100% = glycine-bound protein | Tm shift relative to glycine control, % at 25 µM | 340,000 compounds, 2.5% hits | AID 1259313, 2017;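 active means melting temperature shift of at least 10% of the positive control shift, at one fixed dose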
# MPTP block: mitochondrial permeability transition pore inhibitors, primary screen, biochemical, isolated mouse mitochondria, absorbance. Ca2+ swelling absorbance, 30 min. inhibition, % at 10 µM. 360,000 compounds, 1.4% hits;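 active means inhibition of 50% or more, scaled per plate between neutral and stimulator controls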;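 further: 0% = DMSO wells given calcium and 100% = 1 mM EGTA wells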
# SENP1 inh: human SENP1 catalytic domain inhibitors, primary screen, biochemical, FRET, uHTS. AID 624204, 2012. 360,000 compounds, 0.21% hits. inhibition, % at 10 µM. recombinant SENP1 catalytic domain, CyPet-SUMO1-YPet FRET cleavage;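 active means inhibition at least 30% at 10 µM, raw YFP signal under a set limit, fluorescence ratio 0.5 to 1.5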;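 further: 0% = enzyme with DMSO and 100% = no enzyme wells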
# Target sequence (Q9P0U3 419-644 limits assumed): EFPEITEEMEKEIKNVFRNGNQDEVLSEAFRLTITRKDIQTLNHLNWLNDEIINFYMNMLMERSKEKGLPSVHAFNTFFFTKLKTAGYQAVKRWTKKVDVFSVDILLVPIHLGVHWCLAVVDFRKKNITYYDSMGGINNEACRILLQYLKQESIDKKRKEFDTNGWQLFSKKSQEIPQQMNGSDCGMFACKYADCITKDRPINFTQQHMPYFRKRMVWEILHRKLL
#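 Assay system – human recombinant His6-tagged SENP1 catalytic domain enzyme · Input – SENP1 enzyme, 20 pM final · Buffer or medium – Tris pH 8 buffer plus EDTA, NaCl, BME, BSA, NP40, catalase · Schedule – 50 min reaction at room temperature · Technique – FRET read of cyan and yellow fluorescence · Control set – no-enzyme wells low, DMSO-plus-enzyme wells high control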
# EBI2 antag: EBI2 receptor antagonists, beta-arrestin recruitment, primary screen, cell-based, luminescence, 7a,25-OHC stimulation, uHTS; G-protein coupled receptor 183 (Homo sapiens), P32249; 7a,25-OHC stimulated; inhibition, % at 5 µM; 360,000 compounds, 0.81% hits; in the data active means inhibition above about 38%;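 further: enzyme fragment complementation signal reports receptor beta-arrestin coupling in cells; 0% = agonist plus DMSO wells and 100% = wells without agonist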
# Target sequence (P32249 whole entry, looked up, the tested form may be a part): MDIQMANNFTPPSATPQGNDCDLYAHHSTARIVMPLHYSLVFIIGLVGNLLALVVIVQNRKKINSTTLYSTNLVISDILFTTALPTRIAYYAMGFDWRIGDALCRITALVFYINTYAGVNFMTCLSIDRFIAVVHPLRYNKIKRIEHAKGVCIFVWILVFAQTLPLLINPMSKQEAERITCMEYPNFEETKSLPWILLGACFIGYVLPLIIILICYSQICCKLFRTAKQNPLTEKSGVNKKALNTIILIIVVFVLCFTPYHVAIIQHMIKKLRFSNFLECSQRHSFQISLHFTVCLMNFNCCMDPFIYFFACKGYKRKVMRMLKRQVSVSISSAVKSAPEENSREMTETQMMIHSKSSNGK
# Numbers without * were called inactive; x = no result shown. Only some compounds are listed: those with a hit (about 4.4% of all), similar ones and a draw of the others.
SMILES,NR3A LBD binder,MPTP block,SENP1 inh,EBI2 antag
COc1ccc(/C=C/C(=O)Oc2ccc(/C=N\NC(=O)c3ccc(F)cc3)cc2)cc1,15*,0,3,-1
C=CCN1C(=O)c2ccc(C(=O)N3CCN(S(=O)(=O)c4ccc(C(C)C)cc4)CC3)cc2C1=O,3,-1,0,1
O=C(Nc1cccc(NC(=O)c2ccc3c(c2)OCO3)c1)c1ccccc1,-5,-2,-1,5
O=[N+]([O-])c1ccc(S(=O)(=O)NN=Cc2ccc(Cl)c(Cl)c2)cc1,12*,46,2,-7
CCc1cc(C(=O)OC)c(NC(=O)C2CC(=O)NN2Cc2ccccc2)s1 (stereo unspecified),0,-1,0,-6
O=C(Nc1ccc2nn(-c3ccccc3)nc2c1)c1ccc2c(c1)OCCO2,21*,-3,2,24
Oc1ccc(Nc2nc(-c3ccc(O)cc3)cs2)cc1,12*,-2,-1,8
COc1ccc(C(=O)Nc2cc(C(F)(F)F)ccc2-n2cnc3ccccc32)cc1,14*,1,2,3
Cc1ccc2[nH]c3ccccc3c(=O)c2c1,-8,-1,-22,-3
Nc1nnc(SCCOc2cccc(Br)c2)s1,13*,-1,2,-16
O=c1c2cc(Br)ccc2[nH]c(=S)n1Cc1ccccc1,11*,0,1,11
CCOc1ccc(NC(=O)NC(=O)N(C(C)C)S(C)(=O)=O)cc1,18*,9,1,-2
CCOc1ccc(C2C=C(c3ccccc3)Nc3nnnn32)cc1 (stereo unspecified),2,4,28,9
COc1cc(-c2nc(-c3ccc(NC(=O)c4ccc(Br)o4)cc3)no2)cc(OC)c1OC,21*,7,2,-14
COc1ccc(NC(=O)N2CCCC(c3nc(-c4ccc(C(C)C)cc4)no3)C2)cc1 (stereo unspecified),-8,6,0,72*
Cc1ccc(/C=C2\SC(N3CCCCC3)=NC2=O)cc1,-1,0,3,81*
CSc1nc2ccc(NC(=O)c3ccc(F)c(F)c3)cc2s1,28*,0,-3,8
O=[N+]([O-])c1c(Nc2ccccn2)cc(Cl)c2nonc12,-3,1,-2,83*
CCn1c(=S)sc2c(=O)n(CC(=O)Nc3cccc(Cl)c3)c(C)nc21,33*,5,1,0
O=S1(=O)CC2SC(=S)N(c3ccccc3)C2C1 (stereo unspecified),0,2,2,18
CCOc1ccc(/C=N/NC(=O)c2ccc(CSc3nc4ccccc4[nH]3)cc2)cc1,11*,2,1,12
Cc1ccccc1/C=N/n1c(-c2cc(-c3ccccc3)n[nH]2)n[nH]c1=S,-1,8,0,24
Cc1sc2ncnc(N/N=C/c3cccc(O)c3)c2c1C,13*,4,-5,5
Cc1ccc(-c2ccc(/C=N/NC(=S)Nc3ccccc3)o2)cc1[N+](=O)[O-],27*,2,1,37
O=C(Nc1cccc(OC(F)(F)F)c1)C1Cc2c(-c3ccccc3Oc3ccccc3)ccnc2O1 (stereo unspecified),x,2,1,-3
SMILES,NR3A LBD binder,MPTP block,SENP1 inh,EBI2 antag
O=C(NCCc1c[nH]c2ccccc12)c1ccccc1,13*,0,2,15
CC1CCN(c2ccc(/C=C(\C#N)c3nn(-c4ccccc4)c(N)c3C#N)cc2[N+](=O)[O-])CC1,10*,3,2,36
COc1cc(/C=C/C(=O)OCC(=O)Nc2cc(C)c(C)cc2[N+](=O)[O-])ccc1O,-1,-1,3,-1
CCOCC(=O)OCC(=O)NC12CC3CC(CC(C3)C1)C2,-2,2,0,-3
CCOC(=O)/C(=N\Nc1cc(C(F)(F)F)ccc1Cl)N(CC)CC,15*,9,0,5
c1ccc2c(c1)OCC(CNCC1COc3ccccc3O1)O2 (stereo unspecified),-1,0,0,-8
CCC(=O)Nc1cc2c3c(c1)CCN3C(=O)CC2,11*,-1,1,-8
CCCN1CCC(C)(C(=O)Nc2ccccc2Oc2ccccc2)C1 (stereo unspecified),x,0,0,13
Cc1ccc(C(C)C)c(OCc2nn(CC(=O)c3ccc(OC(F)F)cc3)c3[n+]2CCCCC3)c1,6,10,67*,3
Cc1cccc(C)c1OC1(c2ccccc2)OC(=O)c2ccccc21 (stereo unspecified),-1,-1,0,25
Cc1csc(=Nc2ccccc2)n1CCCN1CCCC1=O,0,-2,1,1
O=C(Nc1ccccc1C(=O)O)c1cccc(C(=O)Nc2ccccc2C(=O)O)c1,10*,0,1,0
C/C(=N\NC(=O)c1c[nH]c2ccccc12)c1ccccn1,-12,0,-1,7
COc1ccc(C(=O)Nc2ccc(NC(=O)c3cccs3)cc2)cc1[N+](=O)[O-],24*,-1,3,4
COc1ccc(Oc2nc(-c3cccnc3)nc3ccccc23)cc1,-7,4,-4,7
COc1ccc([C@H]2CC(=O)C=C(c3ccc(OC)nc3)C2)cc1,-1,7,0,34
CCOC(=O)c1[nH]c2ccc(OC)cc2c1NC(=S)N1CCN(c2cccc(C)c2C)CC1,12*,2,-4,6
COCCCNC(=O)CN(c1cc(Cl)ccc1OC)S(C)(=O)=O,-1,0,2,-10
CCOC(=O)/C(C#N)=C1/C=CN(c2ccc(C)cc2)C=N1,1,-1,1,2
COc1cc(NC(=O)c2ccc3snnc3c2)cc(OC)c1,19*,4,1,5
O=S(=O)(Nc1nc2ccccc2nc1Cl)c1ccc2c(c1)OCCO2,0,0,-12,-14
CNC1=C([N+](=O)[O-])CC([N+](=O)[O-])=C(N2CCNCC2)N1C,-1,-1,0,-9
COc1ccc(C(=O)O/N=C/c2c(C(F)(F)F)nn(C)c2SCc2ccccc2Cl)cc1,2,9,1,50*
CCOC(=O)c1sc(NC(=O)CSc2nccn2C)nc1C,13*,1,0,8
COc1ccc(CCNC(=O)C2CCN(S(=O)(=O)c3cccs3)CC2)cc1OC,0,0,1,0
SMILES,NR3A LBD binder,MPTP block,SENP1 inh,EBI2 antag
CC(=O)c1cccc(N(C(=O)CNC(=O)c2ccco2)C(C(=O)NCC2CCCO2)c2ccccc2)c1 (stereo unspecified),-1,-3,0,-7
O=C(Nc1cccc(O)c1)c1cc(-c2cccs2)on1,15*,0,2,16
CNC(=O)c1ccc(NC(=O)Nc2ccccc2)cc1,26*,1,1,3
COc1ccc(-c2c(C#Cc3ccsc3)c3cc(-c4cccc5[nH]ccc45)ccc3n2C)cc1,1,-1,-13,6
CN(C(=O)c1cccc(NC(=O)Cc2cccc(NC(=O)C3CCN(C(=O)C4CC4)CC3)c2)c1)C1CCC1,-3,-1,-20,-4
COc1ccc(-c2nc(NC(=O)c3ccc(OCC(=O)Nc4ccc(F)cc4)c(OC)c3)sc2C)cc1,11*,-1,1,-28

# Screening data from PubChem BioAssay.
